# Active and inactive are the calls of the source. The rule behind the calls is not given here.
# Experiments:
# Candida albicans [1] = assay: Antifungal activity against Candida albicans ATCC 90028 by microscopy; format: functional
# Method in brief: (§1)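 Modified NCCLS microdilution. Samples in DMSO serially diluted in saline and tested in duplicate against inocula standardized to 0.5 McFarland. Broths: C. albicans SDB or RPMI 1640; C. neoformans SDB; A. fumigatus YM broth. Highest final concentration 20 µg/mL. MIC read visually as the lowest concentration with no detectable growth (for Alamar Blue wells, no blue-to-pink change).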
# Cryptococcus neoformans [2] = assay: Fungicidal activity against Cryptococcus neoformans ATCC 90113; format: functional
# Cryptococcus neoformans [3] = assay: Antifungal activity against Cryptococcus neoformans ATCC 90113 by microscopy; format: functional
# Method in brief: as §1, with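 “McFarland.” for “McFarland. Broths: C. albicans SDB or RPMI 1640; C. neoformans SDB; A. fumigatus YM broth.”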
# Candida albicans [4] = assay: Antifungal activity against Candida albicans ATCC 90028 at 20 ug/mL by microscopy; format: functional, organism-based; method in brief: as §1
# Cryptococcus neoformans [5] = assay: Antifungal activity against Cryptococcus neoformans ATCC 90113 assessed as inhibition of fungal growth by alamar blue assay; format: functional, organism-based
# Method in brief: (§2)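 Broth microdilution modified from NCCLS. DMSO stocks serially diluted in saline and plated in duplicate. Inoculum set by 0.5 McFarland standard. Media: C. albicans in SDB or RPMI 1640; C. neoformans in SDB; A. fumigatus in RPMI-1640 + 5% Alamar Blue. Highest final concentration 20 µg/mL. Plates read before and after incubation by fluorescence 544ex/590em (A. fumigatus) or OD 630 nm. IC50 from percent growth vs concentration.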
# Aspergillus fumigatus [6] = assay: Antifungal activity against Aspergillus fumigatus ATCC 90906 assessed as inhibition of fungal growth by alamar blue assay; format: functional, organism-based; settings: Aspergillus fumigatus, ATCC 90906; read-out: IC50; method in brief: as §2
# Candida albicans [7] = assay: Fungicidal activity against Candida albicans ATCC 90028 at 20 ug/mL; format: functional, organism-based
# Aspergillus fumigatus [8] = assay: Fungicidal activity against Aspergillus fumigatus ATCC 90906 at 20 ug/mL; format: functional, organism-based
# [9] = Cytotoxicity against african green monkey Vero cells after 48 hrs by neutral red assay; format: cell-based; settings: chlorocebus sabaeus, read-out: TC50
# Method in brief: (§3)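 Vero kidney fibroblasts seeded at 25,000 cells/well and grown 24 h, then exposed to samples up to 20 µg/ml for 48 h. Viable cells measured by neutral red assay. IC50 taken from growth-inhibition vs concentration curves. DMSO served as vehicle control.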
# Candida albicans [10] = assay: Antifungal activity against Candida albicans ATCC 90028 assessed as inhibition of fungal growth by alamar blue assay; format: functional, organism-based; method in brief: as §2
# Aspergillus fumigatus [11] = assay: Antifungal activity against Aspergillus fumigatus ATCC 90906 at 20 ug/mL by microscopy; format: functional, organism-based; method in brief: as §1
# Candida albicans [12] = assay: Antifungal activity against Candida albicans ATCC 90028 assessed as inhibition of fungal growth at 20 ug/mL by alamar blue assay; format: functional, organism-based; method in brief: as §2
# Vero = assay: Cytotoxicity against african green monkey Vero cells at 20 ug/mL after 48 hrs by neutral red assay; format: cell-based; settings: chlorocebus sabaeus; method in brief: as §3
# Aspergillus fumigatus [13] = assay: Antifungal activity against Aspergillus fumigatus ATCC 90906 assessed as inhibition of fungal growth at 20 ug/mL by alamar blue assay; format: functional, organism-based; method in brief: as §2
# Cryptococcus neoformans [14] = assay: Fungicidal activity against Cryptococcus neoformans ATCC 90113 at 20 ug/mL; format: functional, organism-based
# Cryptococcus neoformans [15] = assay: Antifungal activity against Cryptococcus neoformans ATCC 90113 at 20 ug/mL by microscopy; format: functional, organism-based; method in brief: as §1
# Cryptococcus neoformans [16] = assay: Antifungal activity against Cryptococcus neoformans ATCC 90113 assessed as inhibition of fungal growth at 20 ug/mL by alamar blue assay; format: functional, organism-based; method in brief: as §2
# [17] = Cytotoxicity against african green monkey Vero cells; format: cell-based; settings: chlorocebus sabaeus, read-out: TC50 (the source's name); method in brief: as §3
# Candida albicans [18] = assay: Fungicidal activity against Candida albicans ATCC 90028; format: functional
# Aspergillus fumigatus [19] = assay: Antifungal activity against Aspergillus fumigatus ATCC 90906 by microscopy; format: functional; method in brief: as §1
# Aspergillus fumigatus [20] = assay: Fungicidal activity against Aspergillus fumigatus ATCC 90906; format: functional
# Cryptococcus neoformans [21] = assay: Antifungal activity against Cryptococcus neoformans at 20 ug/mL
Structure (SMILES),MIC (Candida albicans [1]) [µg/mL],MIC (Cryptococcus neoformans [3]) [µg/mL],MFC (Cryptococcus neoformans [2]) [µg/mL],Activity (Candida albicans [4]),IC50 (Cryptococcus neoformans [5]) [µg/mL],Activity (Candida albicans [7]),Activity (Aspergillus fumigatus [8]),CC50 at 48 h [9] [µg/mL],IC50 (Candida albicans [10]) [µg/mL],Activity (Aspergillus fumigatus [11]),inhibition (Candida albicans [12]),Activity (Vero),inhibition (Aspergillus fumigatus [13]),Activity (Cryptococcus neoformans [14]),Activity (Cryptococcus neoformans [15]),inhibition (Cryptococcus neoformans [16]),other results
C[n+]1cccc(Nc2ccccc2)c1.[I-],–,–,–,–,–,–,–,–,–,–,–,Non-toxic,–,–,–,–,–
C[n+]1cc(Nc2ccc(Cl)cc2)cc2ccccc21.[I-],–,–,–,inactive,–,inactive,inactive,–,–,inactive,inactive,Non-toxic,inactive,inactive,inactive,inactive,–
C[n+]1cc(Nc2ccccc2)cc2ccccc21.[I-],–,–,–,inactive,–,inactive,inactive,–,–,inactive,inactive,Non-toxic,inactive,inactive,inactive,inactive,–
C[n+]1cc(Nc2cccc(Cl)c2)cc2ccccc21.[I-],–,–,–,inactive,–,inactive,inactive,–,–,inactive,inactive,Non-toxic,inactive,inactive,inactive,inactive,–
C[n+]1cc(Nc2ccccc2Cl)cc2ccccc21.[I-],–,–,–,inactive,–,inactive,inactive,–,–,inactive,inactive,Non-toxic,inactive,inactive,inactive,inactive,–
C[n+]1c2ccccc2cc2[n-]c3ccccc3c21 [CRYPTOLEPINE],–,20,–,–,–,–,–,–,20,–,–,–,–,–,–,–,MIC (Cryptococcus neoformans [21]): 12.5 µg/mL; CC50 [17]: 3.2 µg/mL

# The next lines start with results.
MIC (Candida albicans [1]) [µg/mL],MIC (Cryptococcus neoformans [3]) [µg/mL],Structure (SMILES),MFC (Cryptococcus neoformans [2]) [µg/mL],Activity (Candida albicans [4]),IC50 (Cryptococcus neoformans [5]) [µg/mL],Activity (Candida albicans [7]),Activity (Aspergillus fumigatus [8]),CC50 at 48 h [9] [µg/mL],IC50 (Candida albicans [10]) [µg/mL],Activity (Aspergillus fumigatus [11]),inhibition (Candida albicans [12]),Activity (Vero),inhibition (Aspergillus fumigatus [13]),Activity (Cryptococcus neoformans [14]),Activity (Cryptococcus neoformans [15]),inhibition (Cryptococcus neoformans [16]),other results
20,2.5,C[n+]1cccc(N(CCCCCC2CCCCC2)c2ccccc2)c1.[I-],2.5,inactive,1.5,inactive,inactive,> 10,8.3,inactive,inactive,–,–,–,–,–,IC50 (Aspergillus fumigatus [6]): 19.7 µg/mL
–,5,C[n+]1cccc(N(CCCCCC2CCCCC2)c2cccc(C#N)c2)c1.[I-],5,inactive,3.5,inactive,–,> 10,–,–,inactive,–,inactive,–,–,–,–
20,2.5,C[n+]1cccc(N(CCCCCC2CCCCC2)c2ccc(F)cc2)c1.[I-],2.5,inactive,1.4,inactive,inactive,> 10,9.6,inactive,inactive,–,inactive,–,–,–,–
0.6,–,C[C@@H]1[C@H](O)[C@@H](C)/C=C/C=C/C=C/C=C/C=C/C=C/C=C/[C@H](O[C@@H]2O[C@H](C)[C@@H](O)[C@H](N)[C@@H]2O)C[C@@H]2O[C@](O)(C[C@@H](O)C[C@@H](O)[C@H](O)CC[C@@H](O)C[C@@H](O)CC(=O)O[C@H]1C)C[C@H](O)[C@H]2C(=O)O [AMPHOTERICIN B],1,–,1.3,–,–,7.6,–,–,–,–,–,–,–,–,CC50 [17]: 7.6 µg/mL; MFC (Candida albicans [18]): 1.3 µg/mL; MIC (Aspergillus fumigatus [19]): 1.3 µg/mL; IC50 (Aspergillus fumigatus [6]): 0.7 µg/mL; MFC (Aspergillus fumigatus [20]): 5 µg/mL
10,2.5,COc1ccc(N(CCCCCC2CCCCC2)c2ccc[n+](C)c2)cc1.[I-],2.5,–,1.4,–,–,> 10,5.1,–,–,–,inactive,–,–,–,MFC (Candida albicans [18]): 20 µg/mL
20,5,COc1cccc(N(CCCCCC2CCCCC2)c2ccc[n+](C)c2)c1.[I-],5,–,3.6,–,–,> 10,8.9,–,–,–,inactive,–,–,–,MFC (Candida albicans [18]): > 20 µg/mL

# Reference: ChEMBL document CHEMBL1641580, “Identification of 3-phenylaminoquinolinium and 3-phenylaminopyridinium salts as new agents against opportunistic fungal pathogens” (Bioorg Med Chem, 2011)
